Results reported in ChEMBL document CHEMBL4609986 (Bioorg Med Chem, 2020).

Experiments:
[1] = molecular target: T1, Dual specificity tyrosine-phosphorylation-regulated kinase 1A (Homo sapiens, UniProt Q13627); experiment: Binding affinity to wild-type human partial length DYRK1A (H129 to S509 residues) expressed in mammalian expression system by Kinomescan method
In short: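 Kd measured in a KdELECT binding assay using an 11-point, 3-fold dilution series with three DMSO control points.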

[2] = species on record: Homo sapiens; experiment: Selectivity index, ratio of CC50 for human HEK293T cells transfected with DYRK1A co-tranfected with Renilla plasmid, pGL3-NFAT and NFATc1 assessed as reduction in luciferase activity by measuring cell number to EC50 for human DYRK1A transfected in HEK293T cells co-transfected with Renilla plasmid, pGL3-NFAT and NFATc1 assessed as derepression of NFAT-dependent luciferase activity measured after 48 hrs by luciferase assay; format: cell-based
In short: (§1)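 HEK293T cells transfected with PEI using DYRK1A, Renilla plasmid, IL-2-based pGL3-NFAT firefly reporter and NFATc1. Next day the same transfected population was split into 96-well plates; 6 h later cells were treated for 48 h (11-point dose curve, n = 4), then lysed. EC50 from firefly/Renilla ratio, 4-parameter agonist fit. CC50 from loss of constitutive Renilla signal, 4-parameter inhibitor fit.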

[3] = system: HEK-293T; experiment: (§2) Cytotoxicity against human HEK293T cells transfected with DYRK1A co-tranfected with Renilla plasmid, pGL3-NFAT and NFATc1 assessed as reduction in luciferase activity by measuring cell number; format: cell-based; conditions: hek-293t; in short: as §1
[4] = molecular target: T1, Dual specificity tyrosine-phosphorylation-regulated kinase 1A; experiment: Inhibition of human DYRK1A transfected in HEK293T cells co-transfected with Renilla plasmid, pGL3-NFAT and NFATc1 assessed as derepression of NFAT-dependent luciferase activity measured after 48 hrs by luciferase assay; format: cell-based, HEK-293T; in short: as §1
[5] = molecular target: Maternal embryonic leucine zipper kinase (Homo sapiens, UniProt Q14680); experiment: Binding affinity to wild-type human full length MELK (M1 to V651 residues) expressed in bacterial expression system by Kinomescan method
Maternal embryonic leucine zipper kinase, sequence (Q14680 whole entry, the tested form may be a part): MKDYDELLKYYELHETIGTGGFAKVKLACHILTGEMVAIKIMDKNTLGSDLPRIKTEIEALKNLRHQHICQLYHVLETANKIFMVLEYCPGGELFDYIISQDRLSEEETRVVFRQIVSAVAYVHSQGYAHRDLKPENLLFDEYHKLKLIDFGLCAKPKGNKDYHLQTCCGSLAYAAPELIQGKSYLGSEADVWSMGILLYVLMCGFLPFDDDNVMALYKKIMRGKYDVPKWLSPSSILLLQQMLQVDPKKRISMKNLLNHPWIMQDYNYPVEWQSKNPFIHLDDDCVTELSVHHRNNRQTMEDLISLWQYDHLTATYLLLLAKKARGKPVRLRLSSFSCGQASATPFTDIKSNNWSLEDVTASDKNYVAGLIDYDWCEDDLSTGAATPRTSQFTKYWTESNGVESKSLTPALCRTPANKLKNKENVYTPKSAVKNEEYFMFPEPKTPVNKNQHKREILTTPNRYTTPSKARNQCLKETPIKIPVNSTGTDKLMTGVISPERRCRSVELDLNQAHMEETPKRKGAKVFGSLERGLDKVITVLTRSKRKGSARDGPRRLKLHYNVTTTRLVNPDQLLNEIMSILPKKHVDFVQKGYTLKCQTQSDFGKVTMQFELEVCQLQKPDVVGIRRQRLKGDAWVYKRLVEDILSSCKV

[6] = molecular target: T1, Dual specificity tyrosine-phosphorylation-regulated kinase 1A; experiment: Inhibition of DYRK1A in human pancreatic islets assessed as induction of pancreatic beta-cells replication measured after 48 hrs by Hoechst 33342 staining based analysis
In short: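 Human islets (85-95% purity) rested 12 h in low-glucose DMEM with 10% FBS and 20 nM exendin-4. Dispersed to single cells and plated on 804G-conditioned-matrix 384-well plates for 48 h. Treated 48 h, then fixed with 4% PFA. Stained with anti-insulin, anti-Ki-67 and 4 μM Hoechst 33342; Ki67+Insulin+/Insulin+ scored by high-content imaging against per-plate cutoffs.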

[7] = Cytotoxicity against mouse R7T1 cells assessed as reduction in cell viability measured after 48 hrs by Hoechst 33342 staining based analysis
In short: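 Mouse R7T1 β-cells cultured in high-glucose DMEM with 10% FBS, doxycycline and pyruvate, plated at 25,000 cells/well. Treated in quadruplicate 6 h later (0.169–10,000 nM) for 48 h. Cells fixed in paraformaldehyde and stained with 4 μM Hoechst 33342; nuclei counted by high-content imaging.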

[8] = Selectivity index, ratio of CC50 for mouse R7T1 cells assessed as reduction in cell viability measured after 48 hrs by Hoechst 33342 staining based analysis to MEC for inhibition of DYRK1A in human pancreatic islets assessed as induction of pancreatic beta-cells replication measured after 48 hrs by Hoechst 33342 staining based analysis
[9] = Apparent permeability in human Caco2 cells measured after 2 hrs by LC-MS/MS analysis; format: ADME, cell-based, Caco-2; conditions: for Papp at 2 h: Caco-2
In short: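 Caco-2 monolayers grown on polycarbonate filter inserts (5 × 10⁵ cells/well seeded) and differentiated 21 ± 4 days. Transport run in HBSS with 25 mM HEPES, pH 7.4, 37 °C; compound added donor side. Receiver sampled over 2 h, donor at 0 and 2 h; LC-MS/MS with internal standard. Papp = (dC_rec/dt)/(A × C0,donor) × 10^6.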

[10] = Half life in mouse liver microsomes at 1 uM preincubated for 10 mins followed by NADPH addition and measured up to 40 mins by LC-MS/MS analysis; format: ADME, Microsome
In short: (§3)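 Human or mouse liver microsomes, each run separately, in 100 mM KxPO4 pH 7.4 with 10 mM MgCl2 and 1 μM test compound. Pre-incubated 10 min at 37 °C, then started with 1 mM NADPH. Quenched in acetonitrile stop solution at 0, 10, 20 and 40 min, centrifuged, diluted and analysed by LC-MS/MS.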

[11] = Half life in human liver microsomes at 1 uM preincubated for 10 mins followed by NADPH addition and measured up to 40 mins by LC-MS/MS analysis; format: ADME, Microsome; in short: as §3
[12] = molecular target: T2, AURKB (Aurora kinase B) (Homo sapiens, UniProt Q96GD4); experiment: Inhibition of AURKB in human HEK293T cells assessed as reduction in cell viability at 3 uM measured after 48 hrs relative to control; format: cell-based, HEK-293T
T2 sequence (Q96GD4 whole entry): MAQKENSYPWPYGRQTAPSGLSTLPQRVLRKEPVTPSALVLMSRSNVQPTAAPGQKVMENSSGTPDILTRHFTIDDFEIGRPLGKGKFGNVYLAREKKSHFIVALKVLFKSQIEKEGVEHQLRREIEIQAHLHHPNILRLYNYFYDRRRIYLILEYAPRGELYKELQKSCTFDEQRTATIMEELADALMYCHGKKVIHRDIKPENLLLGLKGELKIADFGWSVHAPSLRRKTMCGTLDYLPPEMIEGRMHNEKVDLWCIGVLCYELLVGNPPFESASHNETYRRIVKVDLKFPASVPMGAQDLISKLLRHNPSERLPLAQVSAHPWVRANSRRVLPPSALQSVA
In short: (§4)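 HEK293T cells treated 48 h with the compound alone or combined with a second kinase inhibitor at the stated level, then fixed, stained and counted. Cell number expressed as a percentage of untreated wells; n = 4-16.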

[13] = molecular target: T3, Tyrosine-protein kinase ABL1 (Homo sapiens, UniProt P00519); experiment: Inhibition of wild-type human phosphorylated ABL1 (S229 to K512 residues) expressed in mammalian expression system assessed as residual activity at 100 nM by Kinomescan method relative to control
T3 sequence (P00519 whole entry, the tested form may be a part): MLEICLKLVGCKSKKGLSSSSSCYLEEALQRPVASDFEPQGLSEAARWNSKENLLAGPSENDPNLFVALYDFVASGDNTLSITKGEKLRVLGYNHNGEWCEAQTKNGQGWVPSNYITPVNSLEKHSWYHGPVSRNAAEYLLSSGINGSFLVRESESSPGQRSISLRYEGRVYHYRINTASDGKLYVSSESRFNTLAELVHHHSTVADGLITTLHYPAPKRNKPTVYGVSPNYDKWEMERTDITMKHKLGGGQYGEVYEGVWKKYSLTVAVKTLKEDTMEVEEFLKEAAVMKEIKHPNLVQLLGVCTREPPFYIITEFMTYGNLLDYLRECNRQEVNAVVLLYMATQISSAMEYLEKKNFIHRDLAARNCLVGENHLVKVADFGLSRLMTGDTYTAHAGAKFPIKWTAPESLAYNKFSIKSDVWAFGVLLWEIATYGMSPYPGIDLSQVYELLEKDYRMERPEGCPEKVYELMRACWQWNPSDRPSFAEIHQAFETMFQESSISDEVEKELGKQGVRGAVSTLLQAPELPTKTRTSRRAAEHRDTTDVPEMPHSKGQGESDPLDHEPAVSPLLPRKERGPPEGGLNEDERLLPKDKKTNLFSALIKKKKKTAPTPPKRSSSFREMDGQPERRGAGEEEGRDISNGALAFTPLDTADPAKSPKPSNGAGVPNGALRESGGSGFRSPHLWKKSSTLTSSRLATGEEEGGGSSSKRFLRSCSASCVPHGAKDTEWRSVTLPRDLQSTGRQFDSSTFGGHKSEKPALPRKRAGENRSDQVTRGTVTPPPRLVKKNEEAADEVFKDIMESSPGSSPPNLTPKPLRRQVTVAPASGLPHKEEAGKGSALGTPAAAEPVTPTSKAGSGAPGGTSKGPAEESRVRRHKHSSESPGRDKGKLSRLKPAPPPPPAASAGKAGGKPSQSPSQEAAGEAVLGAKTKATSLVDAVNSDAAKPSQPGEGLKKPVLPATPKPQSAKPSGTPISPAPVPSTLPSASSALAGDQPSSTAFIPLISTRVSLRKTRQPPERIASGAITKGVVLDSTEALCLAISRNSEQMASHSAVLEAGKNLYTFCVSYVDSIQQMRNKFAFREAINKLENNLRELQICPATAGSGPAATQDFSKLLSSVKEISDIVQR
In short: (§5)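 Kinase panel of 468 kinases, scored as residual activity at 100 nM or 500 nM test compound.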

[14] = molecular target: T4, Aurora kinase B (Homo sapiens, UniProt Q96GD4); experiment: Inhibition of wild-type human partial length AURKB (D25 to A303 residues) expressed in mammalian expression system assessed as residual activity at 100 nM by Kinomescan method relative to control; in short: as §5
T4 sequence (Q96GD4 whole entry, the tested form may be a part): as the sequence (Q96GD4 whole entry) above

[15] = molecular target: T3, Tyrosine-protein kinase ABL1; experiment: Inhibition of wild-type human non-phosphorylated ABL1 (S229 to K512 residues) expressed in mammalian expression system assessed as residual activity at 100 nM by Kinomescan method relative to control; in short: as §5
[16] = molecular target: Dual specificity mitogen-activated protein kinase kinase 1 (Homo sapiens) (UniProt Q02750); experiment: Inhibition of wild-type human full length MEK1 (M1 to V393 residues) expressed in mammalian expression system assessed as residual activity at 100 nM by Kinomescan method relative to control; in short: as §5
Dual specificity mitogen-activated protein kinase kinase 1 (Homo sapiens), sequence (Q02750 whole entry, the tested form may be a part): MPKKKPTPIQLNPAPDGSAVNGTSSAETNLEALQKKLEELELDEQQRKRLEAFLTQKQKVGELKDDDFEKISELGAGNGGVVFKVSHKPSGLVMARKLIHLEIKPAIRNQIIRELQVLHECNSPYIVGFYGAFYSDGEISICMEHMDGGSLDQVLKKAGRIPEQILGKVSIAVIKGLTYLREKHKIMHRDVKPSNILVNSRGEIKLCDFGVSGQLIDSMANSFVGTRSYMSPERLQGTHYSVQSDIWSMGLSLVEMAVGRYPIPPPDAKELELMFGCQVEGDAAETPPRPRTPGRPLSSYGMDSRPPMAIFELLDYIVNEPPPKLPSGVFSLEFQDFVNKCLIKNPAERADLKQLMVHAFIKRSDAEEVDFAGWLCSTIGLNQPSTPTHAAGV

[17] = molecular target: Dual specificity mitogen-activated protein kinase kinase 2 (Homo sapiens) (UniProt P36507); experiment: Inhibition of wild-type human full length MEK2 (M1 to V400 residues) expressed in mammalian expression system assessed as residual activity at 100 nM by Kinomescan method relative to control; in short: as §5
Dual specificity mitogen-activated protein kinase kinase 2 (Homo sapiens), sequence (P36507 whole entry, the tested form may be a part): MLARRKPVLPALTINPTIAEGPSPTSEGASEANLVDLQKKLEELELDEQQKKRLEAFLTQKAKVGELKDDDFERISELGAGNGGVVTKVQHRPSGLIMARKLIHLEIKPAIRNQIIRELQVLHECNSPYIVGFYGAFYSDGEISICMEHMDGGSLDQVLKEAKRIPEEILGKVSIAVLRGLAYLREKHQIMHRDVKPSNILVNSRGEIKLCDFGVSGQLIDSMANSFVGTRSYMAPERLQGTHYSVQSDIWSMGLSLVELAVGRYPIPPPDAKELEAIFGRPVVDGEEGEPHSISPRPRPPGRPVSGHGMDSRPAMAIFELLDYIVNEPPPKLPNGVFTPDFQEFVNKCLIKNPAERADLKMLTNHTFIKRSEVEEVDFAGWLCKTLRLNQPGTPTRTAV

[18] = molecular target: T1, Dual specificity tyrosine-phosphorylation-regulated kinase 1A; experiment: Inhibition of wild-type human partial length DYRK1A (H129 to S509 residues) expressed in mammalian expression system assessed as residual activity at 100 nM by Kinomescan method relative to control; in short: as §5
[19] = molecular target: T5, Aurora kinase A (Homo sapiens) (UniProt O14965); experiment: Inhibition of wild-type human partial length AURKA (E122 to K401 residues) expressed in mammalian expression system assessed as residual activity at 100 nM by Kinomescan method relative to control; in short: as §5
T5 sequence (whole entry): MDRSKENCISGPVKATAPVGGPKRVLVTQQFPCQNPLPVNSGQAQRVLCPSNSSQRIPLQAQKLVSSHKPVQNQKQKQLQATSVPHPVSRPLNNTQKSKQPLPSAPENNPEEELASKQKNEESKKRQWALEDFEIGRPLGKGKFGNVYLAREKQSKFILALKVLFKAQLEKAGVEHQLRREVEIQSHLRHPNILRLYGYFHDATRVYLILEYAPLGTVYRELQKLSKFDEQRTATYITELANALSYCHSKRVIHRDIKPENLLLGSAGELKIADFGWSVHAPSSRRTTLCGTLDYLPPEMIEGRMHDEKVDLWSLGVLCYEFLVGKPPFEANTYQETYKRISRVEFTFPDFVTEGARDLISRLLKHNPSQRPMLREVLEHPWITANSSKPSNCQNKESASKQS

[20] = as §2; format: cell-based, HEK-293T; in short: as §1
[21] = molecular target: T2, AURKB (Aurora kinase B); experiment: Inhibition of AURKB in human HEK293T cells assessed as reduction in cell viability at 10 uM measured after 48 hrs relative to control; format: cell-based, HEK-293T; in short: as §4
[22] = molecular target: T4, Aurora kinase B; experiment: Inhibition of AURKB in human HEK293T cells assessed as reduction in cell viability at 10 uM measured after 48 hrs; format: cell-based; conditions: hek-293t; in short: as §4
[23] = molecular target: T2, AURKB (Aurora kinase B); experiment: Inhibition of AURKB in human HEK293T cells assessed as reduction in cell viability at 40 nM measured after 48 hrs relative to control; format: cell-based, HEK-293T
In short: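 Cells were exposed to the Aurora inhibitor at 40 nM, alone or combined with a second DYRK1A inhibitor at 30, 90 or 270 nM, for 48 h. They were then fixed, stained and counted. Cell number is given as a percentage of untreated wells, with n = 4-16 and error bars as standard deviation.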

Kd [1]	EC50 [4]	MEC [6]	t1/2 [10]	t1/2 [11]	Structure (SMILES)	Ratio CC50/EC50 [2]	CC50 [3]	CC50 [7]	Selectivity Index [8]	further results
0.075 nM	3 nM				CCCCNC(=O)c1cnc2ccc(-c3cc(Cl)c(O)c(Cl)c3)nc2c1N[C@H]1CC[C@H](CN(C)C)CC1	17	51 nM			Kd [5]: 12 nM
	6 nM	3.3 nM	2.15 h	> 2.65 h	CCOC(=O)c1cnc2ccc(-c3cc(Cl)c(O)c(Cl)c3)nc2c1NC1CCN(C)CC1	170	1020 nM	387 nM	117	Papp at 2 h [9]: 4.6 ×10⁻⁶ cm/s
					O=C(O)[C@]1(Cc2cccc(Nc3nccs3)n2)CC[C@@H](Oc2cccc(Cl)c2F)CC1 [MK-5108]					inhibition at 48 h, 3 µM [12]: 24%
0.12 nM	5 nM	5 nM			CC(=O)c1cnc2ccc(-c3cc(Cl)c(O)c(Cl)c3)nc2c1N[C@H]1CC[C@H](CN(C)C)CC1		64 nM	20 nM		Activity [13]: 0%; Activity [14]: 0.65%; Activity [15]: 0%; Activity [16]: 1.7%; Activity [17]: 1.7%; Activity [18]: 0%; Activity [19]: 6.6%
	43 nM	63 nM	> 2.65 h	0.467 h	CCOC(=O)c1cnc2ccc(-c3cc(Cl)c(O)c(Cl)c3)nc2c1N[C@H]1CC[C@H](CC(N)=O)CC1	44		1390 nM	22	Papp at 2 h [9]: 0.01 ×10⁻⁶ cm/s; CC50 [20]: 1890 nM
					O=C(NC[C@H](O)CO)c1ccncc1Nc1ccc(I)cc1F [PIMASERTIB]					inhibition at 48 h, 10 µM [21]: 10%
	56 nM	63 nM	> 2.65 h	1.58 h	CCCCNC(=O)c1cnc2ccc(-c3cc(Cl)c(O)c(Cl)c3)nc2c1N[C@H]1CC[C@H](C(=O)N2CCOCC2)CC1	38		2440 nM	39	Papp ([9]; caco-2, 2 h): 9.1 ×10⁻⁶ cm/s; CC50 [20]: 2120 nM
					Cn1c(=O)c(F)c(Nc2ccc(I)cc2F)c2c(=O)n(C[C@@H](O)CO)cnc21 [TAK-733]					inhibition (INH) [22]: Not Active
					CCN(CCO)CCCOc1ccc2c(Nc3cc(CC(=O)Nc4cccc(F)c4)[nH]n3)ncnc2c1 [DEFOSBARASERTIB]					inhibition at 48 h, 0.04 µM [23]: 41%
0.22 nM	8 nM				CCOC(=O)c1cnc2ccc(-c3cc(Cl)c(O)c(Cl)c3)nc2c1N[C@H]1CC[C@H](CN)CC1	20	165 nM			Kd [5]: 9 nM
					O=C(O)c1ccc(Nc2ncc3c(n2)-c2ccc(Cl)cc2C(c2c(F)cccc2F)=NC3)cc1 [MLN-8054]					inhibition at 48 h, 0.04 µM [23]: 22%
	37 nM	3.3 nM	0.25 h	0.617 h	CCOC(=O)c1cnc2ccc(-c3ccnc(N)c3)nc2c1N[C@H]1CC[C@H](CN2CCOCC2)CC1	79		856 nM	259	Papp at 2 h [9]: 2.7 ×10⁻⁶ cm/s; CC50 [20]: 2960 nM
0.16 nM	7 nM				CCOC(=O)c1cnc2ccc(-c3cc(Cl)c(O)c(Cl)c3)nc2c1N[C@H]1CC[C@H](CN(C)C)CC1	26	186 nM			Kd [5]: 11 nM

Structure (SMILES)	Kd [1]	EC50 [4]	MEC [6]	t1/2 [10]	t1/2 [11]	Ratio CC50/EC50 [2]	CC50 [3]	CC50 [7]	Selectivity Index [8]	further results
CCOC(=O)c1cnc2ccc(-c3cc(Cl)c(O)c(Cl)c3)nc2c1N[C@H]1CC[C@H](C(=O)N(C)C)CC1	0.6 nM	50 nM	31 nM	> 2.65 h	> 2.65 h	119	5900 nM	2810 nM	91	Papp at 2 h [9]: 0.12 ×10⁻⁶ cm/s; Kd [5]: 13 nM
